Laboratory results as given in ChEMBL document CHEMBL3393017, “Flavokawains B and C, melanogenesis inhibitors, isolated from the root of Piper methysticum and synthesis of analogs” (Bioorg Med Chem Lett, 2015).

Experiments:
Tyrosinase = molecular target: T1, Tyrosinase (Agaricus bisporus, UniProt O42713); test: Inhibition of mushroom tyrosinase using L-tyrosine as substrate after 20 mins by microplate reader
T1 sequence (O42713 whole entry): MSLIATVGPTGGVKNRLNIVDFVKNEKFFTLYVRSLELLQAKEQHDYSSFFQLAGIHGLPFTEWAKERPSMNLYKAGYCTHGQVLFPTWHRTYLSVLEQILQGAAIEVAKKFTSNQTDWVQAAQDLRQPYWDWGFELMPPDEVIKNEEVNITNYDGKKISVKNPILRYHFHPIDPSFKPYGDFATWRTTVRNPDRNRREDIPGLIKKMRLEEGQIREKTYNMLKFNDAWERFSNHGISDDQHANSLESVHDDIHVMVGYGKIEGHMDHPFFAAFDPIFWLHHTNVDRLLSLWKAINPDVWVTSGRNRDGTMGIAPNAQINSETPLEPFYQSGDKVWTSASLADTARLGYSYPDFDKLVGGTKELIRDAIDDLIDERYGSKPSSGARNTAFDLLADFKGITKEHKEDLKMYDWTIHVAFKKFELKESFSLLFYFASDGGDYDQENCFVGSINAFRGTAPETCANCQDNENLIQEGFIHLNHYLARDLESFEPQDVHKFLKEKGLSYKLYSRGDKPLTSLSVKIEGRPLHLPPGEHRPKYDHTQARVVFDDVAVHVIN

[1] = (§1) Antimelanogenic activity in mouse B16F10 cells assessed as inhibition of melanin production after 4 days; type: functional, cell-based; conditions: B16-F10, 96 h
In short: (§2)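 MSH-activated B16 melanoma cells were treated in triplicate, with the medium changed daily. After 4 d the cells were lysed in 1 N NaOH, and relative melanin in the lysate was read at 400 nm. Compounds were screened at 10 ppm, and those giving >50% inhibition were retested at other concentrations to derive IC50. Viability was checked by crystal violet staining read at 590 nm.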

B16-F10 = test: as §1; type: functional, cell-based; in short: as §2

Row | Compound | IC50 (Tyrosinase) | IC50 [1] | inhibition (B16-F10)
1 | COc1ccc(/C=C/C(=O)c2c(O)cc(OC)cc2OC)c(OC)c1 | Not Active | – | –
2 | COc1cc(O)c(C(=O)/C=C/c2ccc(O)cc2)c(OC)c1 [FLAVOKAWAIN C] | Not Active | 6.9 µM | Dose-dependent effect
3 | COc1ccc(/C=C/C(=O)c2c(O)cc(OC)cc2OC)cc1 [FLAVOKAWAIN A] | Not Active | – | –
4 | COc1cc(O)c(C(=O)/C=C/c2c(C)cccc2C)c(OC)c1 | Not Active | 9.9 µM | –
5 | O=c1cc(CO)occ1O [KOJIC ACID] | – | > 500 µM | –
6 | COc1cc(O)c(C(=O)/C=C/c2ccccc2OC)c(OC)c1 | Not Active | 3.8 µM | –
7 | COc1cc(O)c(C(=O)/C=C/c2cccc(O)c2)c(OC)c1 | Not Active | 9.9 µM | –
8 | COc1cc(O)c(C(=O)/C=C/c2ccccc2)c(OC)c1 [FLAVOKAWAIN B] | Not Active | 7.7 µM | Dose-dependent effect
9 | COc1cc(O)c(C(=O)/C=C/c2ccc(O)c(O)c2)c(OC)c1 | Not Active | 31.6 µM | –

The next lines start with results.

Row | IC50 (Tyrosinase) | IC50 [1] | Compound | inhibition (B16-F10)
10 | Not Active | 3.1 µM | COc1cccc(/C=C/C(=O)c2c(O)cc(OC)cc2OC)c1 | –
11 | Not Active | 3 µM | COc1cc(O)c(C(=O)/C=C/c2ccccc2C)c(OC)c1 | –
12 | Not Active | 2.3 µM | COc1cc(O)c(C(=O)/C=C/c2ccccc2O)c(OC)c1 | –
13 | Not Active | 2.7 µM | COc1cc(O)c(C(=O)/C=C/c2ccccc2C(C)C)c(OC)c1 | –
14 | Not Active | 3.4 µM | COc1cc(O)c(C(=O)/C=C/c2ccc(O)cc2O)c(OC)c1 | –
15 | Not Active | 2.5 µM | CCc1ccccc1/C=C/C(=O)c1c(O)cc(OC)cc1OC | –
